Results as given in ChEMBL document CHEMBL1268915, “Optimization of a series of dipeptides with a P3 threonine residue as non-covalent inhibitors of the chymotrypsin-like activity of the human 20S proteasome” (Bioorg Med Chem Lett, 2010).
The source made the active and inactive calls. No cut-off for these calls is given here.

Experiments:
[1] = target: Cathepsin B (Homo sapiens) (UniProt P07858); assay: Inhibition of human cathepsin B at 100uM
[2] = Binding affinity to chymotrypsin-like activity of 20S proteasome
[3] = Inhibition of chymotrypsin-like activity of human 20s proteasome beta-1 subunit in human erythrocyte assessed as hydrolysis of Ac-WLA-AMC fluorogenic substrate
Homo sapiens [4] = species: Homo sapiens; assay: Inhibition of human elastase at 100 uM
[5] = target: Plasminogen (Homo sapiens) (UniProt P00747); assay: Inhibition of human plasmin at 100 uM
Plasminogen (Homo sapiens), sequence (P00747 97-580 limits assumed): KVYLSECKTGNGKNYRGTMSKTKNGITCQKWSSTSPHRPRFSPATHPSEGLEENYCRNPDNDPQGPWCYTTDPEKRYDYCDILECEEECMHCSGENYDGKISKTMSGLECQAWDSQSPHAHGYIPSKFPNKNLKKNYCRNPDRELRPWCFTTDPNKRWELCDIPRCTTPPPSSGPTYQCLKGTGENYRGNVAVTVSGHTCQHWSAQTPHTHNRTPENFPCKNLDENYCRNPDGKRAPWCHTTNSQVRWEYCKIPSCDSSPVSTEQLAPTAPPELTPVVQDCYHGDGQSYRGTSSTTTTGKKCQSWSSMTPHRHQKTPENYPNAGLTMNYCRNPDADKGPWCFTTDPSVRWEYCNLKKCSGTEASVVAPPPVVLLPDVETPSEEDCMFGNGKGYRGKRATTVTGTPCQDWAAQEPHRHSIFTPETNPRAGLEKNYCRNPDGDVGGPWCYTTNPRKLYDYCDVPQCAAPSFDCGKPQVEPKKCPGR
Plasminogen (Homo sapiens), sequence (P00747 581-810 limits assumed): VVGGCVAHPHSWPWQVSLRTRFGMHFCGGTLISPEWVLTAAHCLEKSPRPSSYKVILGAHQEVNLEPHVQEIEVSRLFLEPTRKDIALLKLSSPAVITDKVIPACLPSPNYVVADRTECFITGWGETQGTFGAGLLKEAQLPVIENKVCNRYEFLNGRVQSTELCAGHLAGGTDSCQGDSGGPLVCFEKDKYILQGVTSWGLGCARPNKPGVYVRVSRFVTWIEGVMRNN

[6] = target: T1, Coagulation factor XII (Homo sapiens) (UniProt P00748); assay: Inhibition of human coagulation factor beta 12a at 100 uM
T1 sequence (whole entry): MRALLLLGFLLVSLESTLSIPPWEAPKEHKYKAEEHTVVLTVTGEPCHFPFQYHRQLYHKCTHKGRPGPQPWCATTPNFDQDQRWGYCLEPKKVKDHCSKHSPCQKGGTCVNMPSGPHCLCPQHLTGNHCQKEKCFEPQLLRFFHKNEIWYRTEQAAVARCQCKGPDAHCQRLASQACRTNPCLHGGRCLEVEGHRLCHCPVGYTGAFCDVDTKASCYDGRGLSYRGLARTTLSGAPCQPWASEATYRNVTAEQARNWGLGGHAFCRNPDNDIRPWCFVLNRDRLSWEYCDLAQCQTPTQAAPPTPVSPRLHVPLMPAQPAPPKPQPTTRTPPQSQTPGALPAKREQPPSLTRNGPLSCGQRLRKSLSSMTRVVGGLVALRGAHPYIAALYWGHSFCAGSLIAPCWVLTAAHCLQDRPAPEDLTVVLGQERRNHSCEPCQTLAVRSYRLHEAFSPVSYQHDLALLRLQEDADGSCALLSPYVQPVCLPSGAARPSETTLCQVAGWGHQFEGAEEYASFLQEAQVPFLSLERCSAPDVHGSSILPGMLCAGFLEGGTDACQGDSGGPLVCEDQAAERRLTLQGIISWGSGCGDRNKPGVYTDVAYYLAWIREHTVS

[7] = target: Procathepsin L (Homo sapiens) (UniProt P07711); assay: Inhibition of human cathepsin L at 100uM
Procathepsin L (Homo sapiens), sequence (P07711 114-333 limits assumed): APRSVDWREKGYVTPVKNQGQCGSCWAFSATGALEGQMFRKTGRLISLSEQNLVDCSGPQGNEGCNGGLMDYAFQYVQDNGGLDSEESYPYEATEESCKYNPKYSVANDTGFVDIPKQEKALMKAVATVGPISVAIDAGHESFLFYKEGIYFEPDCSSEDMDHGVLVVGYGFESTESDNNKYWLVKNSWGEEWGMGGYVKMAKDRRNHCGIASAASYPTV

[8] = (§1) Inhibition of TNF-alpha-induced NF-kappaB activation in human HEK293 cells after 3 hrs by luciferase reporter gene assay; format: cell-based; settings: HEK293, 3 h
Outline: (§2)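 NF-κB-luciferase reporter in HEK293 cells (10,000 per well). Cells were pre-incubated with compound for 1 h, then stimulated with 10 ng/ml TNF-α for 3 h with compound still present. IC50 and percentage inhibition were reported as means of at least three independent experiments.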

HEK293 = assay: as §1; format: cell-based; design: concentration or dose not given beside the values; settings: dose or concentration not given here; outline: as §2
[9] = target: Prothrombin (Homo sapiens) (UniProt P00734); assay: Inhibition of human thrombin at 100 uM
[10] = Cytotoxicity against human Calu6 cells assessed as cellular ATP level after 72 hrs by luminescence-based ATPlite assay; format: cell-based, Calu-6; settings: read-out: LC50
Outline: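 Calu6 cells, 2000 per well, incubated with compound for 72 h. Viability read as cellular ATP by luminescence (ATPlite). Values are means of at least three independent experiments.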

Trypsin (Homo sapiens) = Trypsin (Homo sapiens) (UniProt P07477+P07478+P35030); assay: Inhibition of human trypsin at 100 uM; format: protein assay
[11] = target: Tissue-type plasminogen activator (Homo sapiens) (UniProt P00750); assay: Inhibition of tissue plasminogen activator at 100 uM
Tissue-type plasminogen activator (Homo sapiens), sequence (P00750 36-562 limits assumed): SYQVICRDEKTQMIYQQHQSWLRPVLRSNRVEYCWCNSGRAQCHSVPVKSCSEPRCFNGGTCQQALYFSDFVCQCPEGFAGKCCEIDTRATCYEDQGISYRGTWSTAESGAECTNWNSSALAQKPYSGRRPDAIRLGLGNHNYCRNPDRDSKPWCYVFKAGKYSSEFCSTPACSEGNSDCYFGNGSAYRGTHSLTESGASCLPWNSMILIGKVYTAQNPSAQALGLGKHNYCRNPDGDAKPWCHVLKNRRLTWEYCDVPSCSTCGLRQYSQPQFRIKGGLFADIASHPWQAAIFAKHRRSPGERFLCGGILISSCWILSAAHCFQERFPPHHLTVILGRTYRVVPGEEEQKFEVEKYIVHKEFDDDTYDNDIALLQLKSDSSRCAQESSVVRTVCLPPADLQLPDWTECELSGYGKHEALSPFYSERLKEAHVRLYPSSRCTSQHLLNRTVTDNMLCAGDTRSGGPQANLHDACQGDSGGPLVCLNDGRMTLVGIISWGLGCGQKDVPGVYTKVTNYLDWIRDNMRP

Homo sapiens [12] = species: Homo sapiens; assay: Inhibition of human chymotrypsin at 100 uM
[13] = target: T2, Calpain-1 catalytic subunit (Homo sapiens) (UniProt P07384); assay: Inhibition of human calpain 1 at 100 uM
T2 sequence (whole entry): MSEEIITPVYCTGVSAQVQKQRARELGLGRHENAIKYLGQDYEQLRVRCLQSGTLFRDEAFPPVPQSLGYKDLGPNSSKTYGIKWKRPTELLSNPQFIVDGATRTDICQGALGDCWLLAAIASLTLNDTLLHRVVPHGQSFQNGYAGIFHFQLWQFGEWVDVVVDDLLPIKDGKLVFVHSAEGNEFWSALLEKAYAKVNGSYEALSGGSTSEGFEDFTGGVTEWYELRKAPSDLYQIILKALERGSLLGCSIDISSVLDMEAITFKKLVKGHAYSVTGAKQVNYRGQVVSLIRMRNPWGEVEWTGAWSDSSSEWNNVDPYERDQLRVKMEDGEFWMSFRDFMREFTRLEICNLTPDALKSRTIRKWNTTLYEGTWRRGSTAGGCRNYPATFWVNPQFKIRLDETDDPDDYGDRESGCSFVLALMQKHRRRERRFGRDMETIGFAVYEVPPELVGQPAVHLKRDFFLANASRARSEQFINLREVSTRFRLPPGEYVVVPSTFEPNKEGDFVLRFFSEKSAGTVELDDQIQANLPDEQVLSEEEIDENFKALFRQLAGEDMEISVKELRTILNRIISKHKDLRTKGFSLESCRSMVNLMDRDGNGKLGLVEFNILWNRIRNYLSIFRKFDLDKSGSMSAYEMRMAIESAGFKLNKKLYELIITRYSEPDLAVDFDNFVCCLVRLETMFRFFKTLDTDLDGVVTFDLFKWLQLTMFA

[14] = Inhibition of chymotrypsin-like activity of human 20s proteasome beta2 subunit in human erythrocyte assessed as hydrolysis of Ac-WLA-AMC fluorogenic substrate
[15] = Inhibition of chymotrypsin-like activity of human 20s proteasome beta5 subunit in human erythrocyte assessed as hydrolysis of Ac-WLA-AMC fluorogenic substrate

Row | Compound | inhibition [1] | Ki [2] | IC50 [3] | inhibition (Homo sapiens [4]) | inhibition [5] | inhibition [6] | inhibition [7] | IC50 [8] | inhibition (HEK293) | inhibition [9] | CC50 at 72 h [10] | inhibition (Trypsin (Homo sapiens)) | inhibition [11] | inhibition (Homo sapiens [12]) | inhibition [13] | IC50 [14] | IC50 [15]
1 | CC(C)C[C@H](NC(=O)[C@H](Cc1ccccc1)NC(=O)c1cnccn1)B(O)O [BORTEZOMIB] | Active | 0.55 nM | > 20000 nM | Active | Active | Active | Active | 10 nM | 100% | Active | 6.1 nM | Active | Active | Active | Active | > 20000 nM | –
2 | Cc1ccc(CNC(=O)[C@H](CCc2ccccc2)NC(=O)[C@@H](NC(=O)C(=O)c2c[nH]c3ccccc23)[C@@H](C)O)cc1 | Active | – | > 20000 nM | Active | Active | Active | Active | 90 nM | 100% | Active | 136 nM | Active | Active | Active | Active | > 20000 nM | 7.3 nM
3 | C[C@@H](O)[C@H](NC(=O)c1ccc(OCc2ccccc2)cc1)C(=O)N[C@@H](CCc1ccccc1)C(=O)NCc1ccccc1 | Active | – | > 20000 nM | Active | Active | Active | Active | 710 nM | 68% | Active | 1400 nM | Active | Active | Active | Active | > 20000 nM | 68 nM
